Data reported in ChEMBL document CHEMBL5236607, “Membrane-Active Cyclic Amphiphilic Peptides: Broad-Spectrum Antibacterial Activity Alone and in Combination with Antibiotics” (J Med Chem, 2022).
Peptide text beside a SMILES is read from it.

Legend:
Type in all cases: functional
[1] = tested on: Staphylococcus aureus; assay: Synergistic antibacterial activity against methicillin resistant Staphylococcus aureus ATCC BAA-1556 fractional inhibitory concentration index incubated for 24 hrs in presence of vancomycin by checkerboard assay
Outline: (§1)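 Checkerboard assay. Inoculum from an LB overnight culture at 0.5 McFarland, diluted 1/150 in MH media. […] Incubated 37 °C for 24 h. FICI = MIC combination/MIC alone summed over both agents. Triplicate.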

[2] = tested on: Klebsiella pneumoniae; assay: Synergistic antibacterial activity against Klebsiella pneumoniae ATCC BAA-1705 fractional inhibitory concentration incubated for 24 hrs in presence of daptomycin by checkerboard assay
Outline: (§2)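 Checkerboard assay in MH broth. Inoculum from an LB overnight culture set to 0.5 McFarland and diluted 1/150. […] Each agent was also titrated alone. Incubation 24 h at 37 °C. FIC = combination MIC/individual MIC; FICI = sum of the FICs. Triplicate.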

[3] = tested on: Pseudomonas aeruginosa; assay: Synergistic antibacterial activity against Pseudomonas aeruginosa ATCC […] fractional inhibitory concentration incubated for 24 hrs in presence of kanamycin by checkerboard assay; outline: as §1
[4] = tested on: Klebsiella pneumoniae; assay: Synergistic antibacterial activity against Klebsiella pneumoniae ATCC BAA-1705 fractional inhibitory concentration index incubated for 24 hrs in presence of kanamycin by checkerboard assay; outline: as §2
[5] = tested on: Pseudomonas aeruginosa; assay: Synergistic antibacterial activity against Pseudomonas aeruginosa ATCC […] fractional inhibitory concentration incubated for 24 hrs in presence of daptomycin by checkerboard assay
[6] = tested on: Pseudomonas aeruginosa; assay: Synergistic antibacterial activity against Pseudomonas aeruginosa ATCC […] fractional inhibitory concentration index incubated for 24 hrs in presence of metronidazole by checkerboard assay
[7] = tested on: Escherichia coli; assay: Synergistic antibacterial activity against Escherichia coli ATCC 25922 fractional inhibitory concentration incubated for 24 hrs in presence of levofloxacin by checkerboard assay; outline: as §2
[8] = tested on: Escherichia coli; assay: Synergistic antibacterial activity against Escherichia coli ATCC 25922 assessed as fractional inhibitory concentration incubated for 24 hrs in presence of tetracycline by checkerboard assay; outline: as §2
[9] = tested on: Pseudomonas aeruginosa; assay: Synergistic antibacterial activity against Pseudomonas aeruginosa ATCC […] incubated for 24 hrs in presence of Ciprofloxacin by checkerboard assay
[10] = tested on: Staphylococcus aureus; assay: Synergistic antibacterial activity against methicillin resistant Staphylococcus aureus ATCC BAA-1556 incubated for 24 hrs in presence of tobramycin by checkerboard assay; outline: as §1
[11] = tested on: Escherichia coli; assay: Synergistic antibacterial activity against Escherichia coli ATCC 25922 assessed as fractional inhibitory concentration incubated for 24 hrs in presence of clindamycin by checkerboard assay; outline: as §2
[12] = tested on: Staphylococcus aureus; assay: Synergistic antibacterial activity against methicillin resistant Staphylococcus aureus ATCC BAA-1556 incubated for 24 hrs in presence of vancomycin by checkerboard assay; outline: as §1
[13] = tested on: Escherichia coli; assay: Synergistic antibacterial activity against Escherichia coli ATCC 25922 incubated for 24 hrs in presence of tetracycline by checkerboard assay; outline: as §2
[14] = tested on: Klebsiella pneumoniae; assay: Synergistic antibacterial activity against Klebsiella pneumoniae ATCC BAA-1705 fractional inhibitory concentration incubated for 24 hrs in presence of polymyxin B by checkerboard assay; outline: as §2
[15] = tested on: Pseudomonas aeruginosa; assay: Synergistic antibacterial activity against Pseudomonas aeruginosa ATCC […] fractional inhibitory concentration index incubated for 24 hrs in presence of kanamycin by checkerboard assay
[16] = tested on: Klebsiella pneumoniae; assay: Synergistic antibacterial activity against Klebsiella pneumoniae ATCC BAA-1705 fractional inhibitory concentration incubated for 24 hrs in presence of levofloxacin by checkerboard assay; outline: as §2
[17] = tested on: Pseudomonas aeruginosa; assay: Synergistic antibacterial activity against Pseudomonas aeruginosa ATCC […] incubated for 24 hrs in presence of meropenem by checkerboard assay
[18] = tested on: Pseudomonas aeruginosa; assay: Synergistic antibacterial activity against Pseudomonas aeruginosa ATCC […] fractional inhibitory concentration index incubated for 24 hrs in presence of daptomycin by checkerboard assay
[19] = tested on: Klebsiella pneumoniae; assay: Synergistic antibacterial activity against Klebsiella pneumoniae ATCC BAA-1705 fractional inhibitory concentration index incubated for 24 hrs in presence of polymyxin B by checkerboard assay
[20] = tested on: Escherichia coli; assay: Synergistic antibacterial activity against Escherichia coli ATCC 25922 assessed as fractional inhibitory concentration index incubated for 24 hrs in presence of clindamycin by checkerboard assay; outline: as §2
[21] = tested on: Pseudomonas aeruginosa; assay: Synergistic antibacterial activity against Pseudomonas aeruginosa ATCC […] fractional inhibitory concentration index incubated for 24 hrs in presence of levofloxacin by checkerboard assay
[22] = tested on: Pseudomonas aeruginosa; assay: Synergistic antibacterial activity against Pseudomonas aeruginosa ATCC […] fractional inhibitory concentration index incubated for 24 hrs in presence of vancomycin by checkerboard assay
[23] = tested on: Pseudomonas aeruginosa; assay: Synergistic antibacterial activity against Pseudomonas aeruginosa ATCC […] fractional inhibitory concentration incubated for 24 hrs in presence of Ciprofloxacin by checkerboard assay
[24] = tested on: Escherichia coli; assay: Synergistic antibacterial activity against Escherichia coli ATCC 25922 fractional inhibitory concentration index incubated for 24 hrs in presence of vancomycin by checkerboard assay; outline: as §1
[25] = tested on: Escherichia coli; assay: Synergistic antibacterial activity against Escherichia coli ATCC 25922 fractional inhibitory concentration incubated for 24 hrs in presence of kanamycin by checkerboard assay; outline: as §2
[26] = tested on: Pseudomonas aeruginosa; assay: Synergistic antibacterial activity against Pseudomonas aeruginosa ATCC […] fractional inhibitory concentration incubated for 24 hrs in presence of levofloxacin by checkerboard assay
[27] = tested on: Pseudomonas aeruginosa; assay: Synergistic antibacterial activity against Pseudomonas aeruginosa ATCC […] fractional inhibitory concentration index incubated for 24 hrs in presence of Ciprofloxacin by checkerboard assay
[28] = tested on: Pseudomonas aeruginosa; assay: Synergistic antibacterial activity against Pseudomonas aeruginosa ATCC […] assessed as fractional inhibitory concentration index incubated for 24 hrs in presence of clindamycin by checkerboard assay; outline: as §1
[29] = tested on: Klebsiella pneumoniae; assay: Synergistic antibacterial activity against Klebsiella pneumoniae ATCC BAA-1705 fractional inhibitory concentration incubated for 24 hrs in presence of metronidazole by checkerboard assay; outline: as §1
[30] = tested on: Escherichia coli; assay: Synergistic antibacterial activity against Escherichia coli ATCC 25922 fractional inhibitory concentration index incubated for 24 hrs in presence of kanamycin by checkerboard assay; outline: as §2
[31] = tested on: Klebsiella pneumoniae; assay: Synergistic antibacterial activity against Klebsiella pneumoniae ATCC BAA-1705 fractional inhibitory concentration incubated for 24 hrs in presence of kanamycin by checkerboard assay; outline: as §2
[32] = tested on: Staphylococcus aureus; assay: Synergistic antibacterial activity against methicillin resistant Staphylococcus aureus ATCC BAA-1556 assessed as fractional inhibitory concentration incubated for 24 hrs in presence of tetracycline by checkerboard assay; outline: as §1
[33] = tested on: Klebsiella pneumoniae; assay: Synergistic antibacterial activity against Klebsiella pneumoniae ATCC BAA-1705 fractional inhibitory concentration index incubated for 24 hrs in presence of vancomycin by checkerboard assay; outline: as §1
[34] = tested on: Escherichia coli; assay: Synergistic antibacterial activity against Escherichia coli ATCC 25922 fractional inhibitory concentration incubated for 24 hrs in presence of vancomycin by checkerboard assay; outline: as §2
[35] = tested on: Pseudomonas aeruginosa; assay: Synergistic antibacterial activity against Pseudomonas aeruginosa ATCC […] assessed as fractional inhibitory concentration incubated for 24 hrs in presence of clindamycin by checkerboard assay
[36] = tested on: Klebsiella pneumoniae; assay: Synergistic antibacterial activity against Klebsiella pneumoniae ATCC BAA-1705 fractional inhibitory concentration index incubated for 24 hrs in presence of daptomycin by checkerboard assay; outline: as §2
[37] = tested on: Klebsiella pneumoniae; assay: Synergistic antibacterial activity against Klebsiella pneumoniae ATCC BAA-1705 assessed as fractional inhibitory concentration index incubated for 24 hrs in presence of tetracycline by checkerboard assay; outline: as §2
[38] = tested on: Klebsiella pneumoniae; assay: Synergistic antibacterial activity against Klebsiella pneumoniae ATCC BAA-1705 assessed as fractional inhibitory concentration incubated for 24 hrs in presence of tobramycin by checkerboard assay; outline: as §2

Structure (SMILES): N=C(N)NCCC[C@@H]1NC(=O)[C@H](CCCNC(=N)N)NC(=O)[C@H](CCCNC(=N)N)NC(=O)[C@H](Cc2c[nH]c3ccccc23)NC(=O)[C@H](Cc2c[nH]c3ccccc23)NC(=O)[C@H](Cc2c[nH]c3ccccc23)NC(=O)[C@H](Cc2c[nH]c3ccccc23)NC(=O)[C@H](CCCNC(=N)N)NC(=O)[C@H](CCCNC(=N)N)NC1=O
- fractional inhibitory concentration index (FICI) [1]: 0.75
- FIC [2]: 0.0156
- FIC [3]: 0.0313
- fractional inhibitory concentration index (FICI) [4]: 0.375
- FIC [5]: 0.063
- fractional inhibitory concentration index (FICI) [6]: 0.5
- FIC [7]: 0.125
- FIC [8]: 0.125
- MIC [9]: 0.125 mg/L
- MIC [10]: 0.125 mg/L
- FIC [11]: 0.063
- MIC [12]: 0.5 mg/L
- MIC [13]: 1 mg/L
- FIC [14]: 0.125
- fractional inhibitory concentration index (FICI) [15]: 0.281
- FIC [16]: 0.125
- MIC [17]: 0.125 mg/L
- fractional inhibitory concentration index (FICI) [18]: 0.313
- fractional inhibitory concentration index (FICI) [19]: 0.375
- fractional inhibitory concentration index (FICI) [20]: 0.313
- fractional inhibitory concentration index (FICI) [21]: 0.375
- fractional inhibitory concentration index (FICI) [22]: 0.313
- FIC [23]: 0.25
- fractional inhibitory concentration index (FICI) [24]: 0.531
- FIC [25]: 0.25
- FIC [26]: 0.125
- fractional inhibitory concentration index (FICI) [27]: 0.5
- fractional inhibitory concentration index (FICI) [28]: 0.266
- FIC [29]: 0.0313
- fractional inhibitory concentration index (FICI) [30]: 0.5
- FIC [31]: 0.125
- FIC [32]: 0.25
- fractional inhibitory concentration index (FICI) [33]: 0.563
- FIC [34]: 0.0313
- FIC [35]: 0.016
- fractional inhibitory concentration index (FICI) [36]: 0.516
- fractional inhibitory concentration index (FICI) [37]: 0.375
- FIC [38]: 0.125

Structure (SMILES): N=C(N)NCCC[C@@H]1NC(=O)[C@H](CCCNC(=N)N)NC(=O)[C@H](CCCNC(=N)N)NC(=O)[C@H](CCCNC(=N)N)NC(=O)[C@H](Cc2c[nH]c3ccccc23)NC(=O)[C@H](Cc2c[nH]c3ccccc23)NC(=O)[C@H](Cc2c[nH]c3ccccc23)NC(=O)[C@H](Cc2c[nH]c3ccccc23)NC(=O)[C@H](CCCNC(=N)N)NC(=O)[C@H](CCCNC(=N)N)NC1=O (cyclo(RRRRRRWWWW))
- fractional inhibitory concentration index (FICI) [1]: 0.5
- FIC [2]: 0.125
- FIC [3]: 0.0156
- fractional inhibitory concentration index (FICI) [4]: 0.5
- FIC [5]: 0.0156
- fractional inhibitory concentration index (FICI) [6]: 0.375
- FIC [7]: 0.125
- FIC [8]: 0.063
- MIC [9]: 0.125 mg/L
- MIC [10]: 0.0625 mg/L
- FIC [11]: 0.063
- MIC [12]: 0.25 mg/L
- MIC [13]: 0.5 mg/L
- FIC [14]: 0.031
- fractional inhibitory concentration index (FICI) [15]: 0.266
- FIC [16]: 0.125
- MIC [17]: 0.25 mg/L
- fractional inhibitory concentration index (FICI) [18]: 0.516
- fractional inhibitory concentration index (FICI) [19]: 0.281
- fractional inhibitory concentration index (FICI) [20]: 0.313
- fractional inhibitory concentration index (FICI) [21]: 0.375
- fractional inhibitory concentration index (FICI) [22]: 0.531
- FIC [23]: 0.25
- fractional inhibitory concentration index (FICI) [24]: 0.563
- FIC [25]: 0.125
- FIC [26]: 0.125
- fractional inhibitory concentration index (FICI) [27]: 0.5
- fractional inhibitory concentration index (FICI) [28]: 0.516
- FIC [29]: 0.063
- fractional inhibitory concentration index (FICI) [30]: 0.375
- FIC [31]: 0.25
- FIC [32]: 0.25
- fractional inhibitory concentration index (FICI) [33]: 0.313
- FIC [34]: 0.063
- FIC [35]: 0.016
- fractional inhibitory concentration index (FICI) [36]: 0.375
- fractional inhibitory concentration index (FICI) [37]: 0.375
- FIC [38]: 0.25
